Measurements gathered from unrelated publications.
Protocols differ between the studies behind these lines.
Target: STE20-like serine/threonine-protein kinase (SLK, Homo sapiens, UniProt Q9H2G2)

SMILES | effect on | action | method | concentration | quantity | result
Cc1nn(C)cc1-c1nc2c(N3CCN(Cc4ccc(Cl)cc4)CC3)c(Cl)cnc2[nH]1 | binding |  | competition with immobilised ligand | 1 µM | remaining binding | 100%
COc1ncccc1-c1cnn2ccc(N3CCN(C(=O)OC(C)C)CC3)nc12 | binding |  | competition with immobilised ligand | 1 µM | remaining binding | 100%
N#CC1(c2ccccn2)CCN(Cc2cc(C(=O)O)c(=O)n3ccccc23)CC1 | cell-free assay |  | competition with immobilised ligand | 1 µM | remaining binding | 99%
CC(C)(C)c1cc(C=C(C#N)C#N)cc(Br)c1O | enzyme activity | inhibitor |  | 0.5 µM | remaining activity | 94.7%
Cn1cncc1[C@@](O)(COc1ccc(C#N)cc1-c1ccc(OC(F)(F)F)cc1)c1ccc(C#N)cc1 | cell-free assay |  | competition with immobilised ligand | 1 µM | remaining binding | 100%
O=c1[nH]c2ccccc2n1C1CCN(Cc2ccc(-c3[nH]c4cc5ncnc5cc4nc3-c3ccccc3)cc2)CC1 | cell-free assay |  |  | 0.5 µM | remaining signal | 97.7%
Cn1cc(-c2cc(F)cc(N3CCn4c(cc5c4CCCC5)C3=O)c2CO)cc(Nc2ccc(N3CCN(C4COC4)CC3)cn2)c1=O | enzyme activity | inhibitor |  | 0.1 µM | inhibition | 4%
COc1cc(Nc2ncc(F)c(Nc3ccc4c(n3)NC(=O)C(C)(C)O4)n2)cc(OC)c1OC | binding |  |  | 10 µM | inhibition | 100%
Cn1cc(-c2cccc(N3CCc4c(sc5c4CC(C)(C)C5)C3=O)c2CO)cc(Nc2ccncn2)c1=O | enzyme activity | inhibitor |  | 1 µM | inhibition | 4%
Nc1ncc(-c2nc(N3CCOCC3)nc(N3CCOCC3)n2)c(C(F)F)n1 | binding |  | competition with immobilised ligand | 10 µM | remaining binding | 24%
